Source: ChEMBL document CHEMBL3244353, “Antiallergy activity of substituted 11-oxo-11 H-pyrido[2,1-b]quinazoline-8-carboxylic acids” (J Med Chem, 1979)
The source made the active and inactive calls. The calls are words filed in the database; no cut-off is given here.

What was measured:
Rattus norvegicus [1] = assay: Antiallergic activity in po dosed rat assessed as inhibition of ovalbumin-induced passive cutaneous anaphylaxis; assay type: functional; settings: for ED50: read-out: ID50 (the source's name)
Summary of the method: (§1)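 Passive cutaneous anaphylaxis in rats sensitized intradermally with antiserum 48 h before iv challenge with 1 mg ovalbumin plus 0.25% Evans Blue. Drug was suspended in 1% gum tragacanth in saline and given orally 10-15 min before antigen. Spot diameter was read on reflected dorsal skin. Percent inhibition was taken against the extrapolated base value. Groups of five; ID50 in mg/kg.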

Rattus norvegicus [2] = assay: Antiallergic activity in rat assessed as inhibition of ovalbumin-induced passive cutaneous anaphylaxis at 0.5 mg/kg, iv measured after 14 days; assay type: functional
Summary of the method: (§2)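 Rats were passively sensitized by intradermal injection of antiserum dilutions on the back. 48 h later they received 1 mg ovalbumin iv in 1 mL saline with 0.25% Evans Blue. Compound was dissolved in the antigen solution, using a slight molar excess of sodium bicarbonate if needed, and given with it. Mean orthogonal spot diameter was read on reflected dorsal skin. Percent inhibition was taken against the extrapolated base value. n=5 per group; Student's t test, p≤0.05.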

Rattus norvegicus [3] = assay: Antiallergic activity in iv dosed rat assessed as inhibition of ovalbumin-induced passive cutaneous anaphylaxis; assay type: functional; settings: for ED50: Rattus norvegicus, iv, read-out: ID50 (the source's name); summary of the method: as §2
Rattus norvegicus [4] = assay: Antiallergic activity in po dosed rat allergic bronchoconstriction model assessed as reduction in respiratory flow rate administered 15 to 30 mins prior to ovalbumin challenge measured after 10 mins; assay type: functional
Summary of the method: (§3)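 Rats were immunized im with 1 mg ovalbumin on alumina, three times on alternate days. On day 8, 9 or 10 they were anesthetized with pentobarbital 60 mg/kg ip, tracheally cannulated and allowed to breathe spontaneously via a pneumotachograph. Drug was given orally 15 and 30 min before iv jugular 1 mg ovalbumin. Fall in respiratory flow rate and 10-min survival were recorded. Value is the mg/kg po dose inhibiting a 40% flow reduction.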

[5] = Antiallergic activity in rat peritoneal mast cells assessed as inhibition of ovalbumin-induced histamine release after 15 mins; assay type: functional, cell-based; settings: Mast cell, 0.25 h
Summary of the method: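 Rat peritoneal mast cells were passively sensitized with the PCA antiserum, washed, and resuspended in Hank's balanced salt solution containing ovalbumin 20 mcg/mL plus drug. After 15 min at 37 °C, histamine released into the supernatant was measured fluorometrically. Value is the concentration giving 50% inhibition.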

Rattus norvegicus [6] = assay: Antiallergic activity in po dosed rat allergic bronchoconstriction model assessed as survival from death by bronchoconstriction administered 15 to 30 mins prior to ovalbumin challenge measured after 10 mins; assay type: functional; settings: read-out: ID50 (the source's name)
Summary of the method: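 Rats immunized im with 1 mg ovalbumin on alumina in the nuchal region, three times on alternate days. On day 8, 9 or 10 they were anaesthetised (pentobarbital 60 mg/kg ip), tracheally cannulated and breathed spontaneously. Drug was given po 15 and 30 min before a 1 mg ovalbumin iv (jugular) challenge. Survival was scored over 10 min, giving the po dose that prevents death in 50% of animals.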

Cavia porcellus = organism: Cavia porcellus; assay: Antagonist activity at histamine receptor in guinea pig ileum assessed as reduction in histamine-induced contractions up to 0.1 mM; assay type: tissue-based
Rattus norvegicus [7] = assay: Antiallergic activity in po dosed rat assessed as inhibition of ovalbumin-induced passive cutaneous anaphylaxis relative to doxantrazole; assay type: functional; summary of the method: as §1
Rattus norvegicus [8] = assay: Antiallergic activity in po dosed rat allergic bronchoconstriction model assessed as survival from death by bronchoconstriction administered 15 to 30 mins prior to ovalbumin challenge measured after 10 mins relative to doxantrazole; assay type: functional
Rattus norvegicus [9] = assay: Antiallergic activity in rat assessed as inhibition of ovalbumin-induced passive cutaneous anaphylaxis at 0.5 mg/kg, iv measured after 14 days relative to doxantrazole; assay type: functional; summary of the method: as §2
Rattus norvegicus [10] = assay: Antiallergic activity in po dosed rat allergic bronchoconstriction model assessed as reduction in respiratory flow rate administered 15 to 30 mins prior to ovalbumin challenge measured after 10 mins relative to doxantrazole; assay type: functional; summary of the method: as §3
Rattus norvegicus [11] = assay: Antiallergic activity in rat assessed as inhibition of ovalbumin-induced passive cutaneous anaphylaxis at 0.5 mg/kg, iv measured after 14 days relative to cromolyn sodium; assay type: functional; summary of the method: as §2
Rattus norvegicus [12] = assay: Antiallergic activity in rat assessed as inhibition of ovalbumin-induced passive cutaneous anaphylaxis at 1 mg/kg, iv measured after 14 days; assay type: functional; summary of the method: as §2
Rattus norvegicus [13] = assay: Antiallergic activity in rat assessed as inhibition of ovalbumin-induced passive cutaneous anaphylaxis at 10 mg/kg, ip measured after 14 days; assay type: functional; settings: route intraperitoneal

In the case of `CCCCOc1ccc2nc3ccc(C(=O)O)cn3c(=O)c2c1`, the ED50 (Rattus norvegicus [1]) is reported as > 2 mg/kg and the inhibition in vivo at 0.5 mg/kg (Rattus norvegicus [2]) is reported as 88%.

For `O=C(O)c1ccc2nc3ccc(OCCO)cc3c(=O)n2c1`, the ED50 (Rattus norvegicus [1]) was > 1 mg/kg.

For `C=CCOc1ccc2nc3ccc(C(=O)O)cn3c(=O)c2c1`, the ED50 (Rattus norvegicus [1]) was > 1 mg/kg.

`Cl.O=C(O)c1ccc2nc3ccccc3c(=O)n2c1` showed an ED50 (Rattus norvegicus [3]) of 0.5 mg/kg, an ED50 (Rattus norvegicus [1]) of 2.5 mg/kg and an inhibition in vivo at 0.5 mg/kg (Rattus norvegicus [2]) of 45%.

Compound `O=C1c2ccccc2S(=O)(=O)c2cc(-c3nn[nH]n3)ccc21` [DOXANTRAZOLE] has an ID100 (Rattus norvegicus [3]) of 10 mg/kg, an ED50 (Rattus norvegicus [3]) of 1.5 mg/kg and an ED50 (Rattus norvegicus [1]) of 5 mg/kg. It also gave an ID40 (Rattus norvegicus [4]) of 43 mg/kg, an IC50 [5] of 480 nM and an ED50 (Rattus norvegicus [6]) of 125 mg/kg.

With `COc1cc2nc3ccc(C(=O)O)cn3c(=O)c2cc1OC` the ED50 (Rattus norvegicus [3]) was 0.05 mg/kg, the ED50 (Rattus norvegicus [1]) was 10 mg/kg and the inhibition in vivo at 0.5 mg/kg (Rattus norvegicus [2]) was 100%.

With `O=C(O)c1ccc2nc3ccc(Br)cc3c(=O)n2c1` the ED50 (Rattus norvegicus [1]) was 1 mg/kg and the inhibition in vivo at 0.5 mg/kg (Rattus norvegicus [2]) was 34%.

Work on `O=C(O)c1ccc2nc3cc4c(cc3c(=O)n2c1)OCO4` yielded an inhibition in vivo at 0.5 mg/kg (Rattus norvegicus [2]) of 30%.

In the case of `O=C(O)c1ccc2nc3ccc(Cl)cc3c(=O)n2c1`, the inhibition in vivo at 0.5 mg/kg (Rattus norvegicus [2]) is reported as 40%.

For `Cc1ccc2nc3ccc(C(=O)O)cn3c(=O)c2c1`, the ID100 (Rattus norvegicus [3]) was 2.5 mg/kg, the ED50 (Rattus norvegicus [3]) was 0.05 mg/kg and the ED50 (Rattus norvegicus [1]) was 0.75 mg/kg. The inhibition (Cavia porcellus) was “inactive”, the inhibition in vivo at 0.5 mg/kg (Rattus norvegicus [2]) was 100% and the ID40 (Rattus norvegicus [4]) was 9.3 mg/kg. The “fold change (FC)” value (Rattus norvegicus [7]) was 4, the IC50 [5] was 940 nM and the ED50 (Rattus norvegicus [6]) was 12.5 mg/kg. The “fold change (FC)” value (Rattus norvegicus [8]) was 10, the “fold change (FC)” value (Rattus norvegicus [9]) was 30 and the “fold change (FC)” value (Rattus norvegicus [10]) was 4.6. For the same compound, the “fold change (FC)” value (Rattus norvegicus [11]) was 30.

In the case of `CCOc1ccc2nc3ccc(C(=O)O)cn3c(=O)c2c1`, the ED50 (Rattus norvegicus [1]) is reported as > 1 mg/kg.

In the case of `COc1ccc2c(=O)n3cc(C(=O)O)ccc3nc2c1`, the ED50 (Rattus norvegicus [1]) is reported as > 2 mg/kg and the inhibition in vivo at 1 mg/kg (Rattus norvegicus [12]) is reported as 100%.

For `O=C(O)c1ccc2nc3cc(O)ccc3c(=O)n2c1`, the inhibition in vivo at 0.5 mg/kg (Rattus norvegicus [2]) was 36%.

Compound `Cc1cc2nc3ccc(C(=O)O)cn3c(=O)c2cc1C` has an ED50 (Rattus norvegicus [1]) of 2 mg/kg and an inhibition in vivo at 0.5 mg/kg (Rattus norvegicus [2]) of 25%.

With `O=C(O)c1ccc2nc3cc(O)c(O)cc3c(=O)n2c1` the ED50 (Rattus norvegicus [1]) was > 1 mg/kg.

In the case of `O=C(O)c1ccc2nc3ccc(O)cc3c(=O)n2c1`, the ED50 (Rattus norvegicus [3]) is reported as 0.05 mg/kg, the ED50 (Rattus norvegicus [1]) is reported as 5 mg/kg and the inhibition in vivo at 0.5 mg/kg (Rattus norvegicus [2]) is reported as 100%.

For `Cc1ccc2c(=O)n3cc(C(=O)O)ccc3nc2c1`, the inhibition in vivo at 10 mg/kg (Rattus norvegicus [13]) was 54%.

Compound `COc1ccc2nc3ccc(C(=O)O)cn3c(=O)c2c1` has an ED50 (Rattus norvegicus [3]) of 0.05 mg/kg, an ED50 (Rattus norvegicus [1]) of 0.5 mg/kg and an inhibition in vivo at 0.5 mg/kg (Rattus norvegicus [2]) of 100%.

For `CCCOc1ccc2nc3ccc(C(=O)O)cn3c(=O)c2c1`, the ED50 (Rattus norvegicus [1]) was 2 mg/kg and the inhibition in vivo at 0.5 mg/kg (Rattus norvegicus [2]) was 100%.

In the case of `O=C([O-])c1cc(=O)c2c(OCC(O)COc3cccc4oc(C(=O)[O-])cc(=O)c34)cccc2o1.[Na+].[Na+]` [CROMOLYN SODIUM], the ED50 (Rattus norvegicus [3]) is reported as 1 mg/kg, the ID50 (Rattus norvegicus [1]) is reported as “inactive” and the IC50 [5] is reported as 6500 nM.

Work on `O=C(O)c1ccc2nc3cc(Cl)ccc3c(=O)n2c1` yielded an ED50 (Rattus norvegicus [1]) of 5 mg/kg.
